Values after ≈ are worked out from the molar mass of the structure shown. Active and inactive are the calls of the source.
How the values were obtained:
Pseudomonas aeruginosa [1] = experiment: Antibacterial activity against MDR clinical isolate Pseudomonas aeruginosa PA264 assessed as reduction in bacterial growth after 18 hrs by microbroth dilution method; type: functional
Method in brief: (§1)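 Broth microdilution per CLSI in Mueller-Hinton broth (MHB). Overnight cultures were adjusted to 0.5 McFarland in saline, diluted 1:50 in MHB, and added at about 5 × 10^5 CFU/mL final to equal volumes of 2-fold serial dilutions of agent. Incubation was 18 h at 37 °C. MIC was the lowest concentration with no visible turbidity, confirmed by absorbance at 590 nm.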

Escherichia coli [2] = experiment: Potentiation of erythromycin-induced antibiotic activity against Escherichia coli ATCC 25922 assessed as MIC fold reduction at 8 ug/ml after 18 hrs by microbroth dilution method; type: functional; conditions: dose 8 µg/ml
Method in brief: (§2)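 Adjuvant held at a fixed 8 μg/mL while the antibiotic was 2-fold serially diluted in Mueller-Hinton broth (MHB), per CLSI microbroth dilution. Overnight cultures were adjusted in saline to 0.5 McFarland, then diluted 1:50 in MHB to about 5 × 10^5 CFU/mL final, and incubated 18 h at 37 °C. MIC was the lowest concentration with no visible turbidity, confirmed at 590 nm. Fold potentiation = MIC alone / MIC with adjuvant.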

Pseudomonas aeruginosa [3] = experiment: Potentiation of aztreonam-induced antibiotic activity against Pseudomonas aeruginosa PAO1 assessed as MIC fold reduction at 8 ug/ml after 18 hrs by microbroth dilution method; type: functional; conditions: dose 8 µg/ml
Method in brief: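 Initial screen in MHB using a fixed 8 μg mL−1 of adjuvant combined with each antibiotic under 2-fold dilution. Broth microdilution used about 5 × 10^5 CFU/mL at 37 °C for 18 h, with visible turbidity read and confirmed at 590 nm. Fold-potentiation = antibiotic MIC alone ÷ antibiotic MIC with adjuvant.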

Pseudomonas aeruginosa [4] = experiment: Antibacterial activity against colistin-resistant clinical isolate Pseudomonas aeruginosa PA114228 assessed as reduction in bacterial growth after 18 hrs by microbroth dilution method; type: functional; method in brief: as §1
Pseudomonas aeruginosa [5] = experiment: Potentiation of ceftolozane-induced antibiotic activity against MDR clinical isolate Pseudomonas aeruginosa PA259 assessed as MIC fold reduction at 8 ug/ml after 18 hrs by microbroth dilution method; type: functional, organism-based; conditions: dose 8.0 µg/ml; method in brief: as §2
Escherichia coli [6] = experiment: Potentiation of trimethoprim-induced antibiotic activity against Escherichia coli ATCC 25922 assessed as MIC fold reduction at 8 ug/ml after 18 hrs by microbroth dilution method; type: functional; conditions: dose 8 µg/ml
Acinetobacter baumannii [7] = experiment: Antibacterial activity against Acinetobacter baumannii AB031 assessed as reduction in bacterial growth after 18 hrs in presence of cefiderocol by microbroth dilution method; type: functional
Method in brief: (§3)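 Checkerboard in Mueller-Hinton broth: cefiderocol 2-fold diluted on one axis, adjuvant 2-fold on the other. Overnight cultures were adjusted to 0.5 McFarland in saline, diluted 1:50 in MHB, and inoculated at about 5 × 10^5 CFU/mL. Incubation was 18 h at 37 °C. Turbidity was read visually and confirmed at 590 nm. FIC index = FIC of antibiotic + FIC of adjuvant; ≤0.5 synergy, >4 antagonism.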

Pseudomonas aeruginosa [8] = experiment: Antibacterial activity against MDR clinical isolate Pseudomonas aeruginosa PA109084 assessed as potentiation of cefiderocol antibacterial activity by measuring FIC index after 18 hrs by microbroth dilution method; type: functional
Method in brief: (§4)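 Checkerboard in MHB. Cefiderocol was 2-fold serially diluted along one axis and the adjuvant along the other. Inoculum was prepared from 0.5 McFarland saline suspensions diluted 1:50 in MHB, giving about 5 × 10^5 CFU/mL final. Plates ran 18 h at 37 °C, with turbidity confirmed at 590 nm. FIC = combination MIC ÷ MIC alone for each agent, and FIC index = sum of both. Interpretation: ≤0.5 synergy, >0.5–4 additive, >4 antagonism.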

Pseudomonas aeruginosa [9] = experiment: Antibacterial activity against colistin-resistant clinical isolate Pseudomonas aeruginosa PA114228 assessed as reduction in bacterial growth after 18 hrs in presence of cefiderocol by microbroth dilution method; type: functional
Method in brief: (§5)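 Checkerboard in MHB (iron-replete, not iron-depleted CAMHB). Cefiderocol was 2-fold serially diluted along one axis and the adjuvant along the other. Inoculum was 0.5 McFarland diluted 1:50, about 5 × 10^5 CFU/mL final. Incubation was 18 h at 37 °C, with turbidity read visually and confirmed at 590 nm. FIC was the MIC in combination over the MIC alone for each agent, and the FIC index was their sum. Cut-offs were ≤0.5 synergy, >0.5–4 additive, >4 antagonism.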

Acinetobacter baumannii [10] = experiment: Potentiation of linezolid-induced antibiotic activity against Acinetobacter baumannii ATCC 17978 assessed as MIC fold reduction at 8 ug/ml after 18 hrs by microbroth dilution method; type: functional; conditions: dose 8 µg/ml; method in brief: as §2
Acinetobacter baumannii [11] = experiment: Potentiation of vancomycin-induced antibiotic activity against Acinetobacter baumannii ATCC 17978 assessed as MIC fold reduction at 8 ug/ml after 18 hrs by microbroth dilution method; type: functional; conditions: dose 8 µg/ml
Klebsiella pneumoniae [12] = experiment: Antibacterial activity against Klebsiella pneumoniae KP116381 assessed as reduction in bacterial growth after 18 hrs in presence of cefiderocol by microbroth dilution method; type: functional; method in brief: as §4
Klebsiella pneumoniae [13] = experiment: Antibacterial activity against Klebsiella pneumoniae KP113254 assessed as potentiation of cefiderocol antibacterial activity by measuring FIC after 18 hrs by microbroth dilution method; type: functional; method in brief: as §4
Acinetobacter baumannii [14] = experiment: Potentiation of tobramycin-induced antibiotic activity against Acinetobacter baumannii ATCC 17978 assessed as MIC fold reduction at 8 ug/ml after 18 hrs by microbroth dilution method; type: functional; conditions: dose 8 µg/ml
Acinetobacter baumannii [15] = experiment: Antibacterial activity against Acinetobacter baumannii ATCC 17978 assessed as reduction in bacterial growth after 18 hrs by microbroth dilution method; type: functional
Method in brief: (§6)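 CLSI microbroth dilution in MHB. Overnight cultures were adjusted to 0.5 McFarland in saline, diluted 1:50, and inoculated at about 5 × 10^5 CFU/mL. Agents were 2-fold serially diluted and incubated 18 h at 37 °C. MIC is the lowest concentration without visible turbidity, confirmed by absorbance at 590 nm. Medium with and without cells served as controls.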

Pseudomonas aeruginosa [16] = experiment: Antibacterial activity against MDR clinical isolate Pseudomonas aeruginosa PA100036 assessed as reduction in bacterial growth after 18 hrs by microbroth dilution method; type: functional; method in brief: as §1
Pseudomonas aeruginosa [17] = experiment: Antibacterial activity against MDR clinical isolate Pseudomonas aeruginosa PA109084 assessed as reduction in bacterial growth after 18 hrs by microbroth dilution method; type: functional
Method in brief: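 CLSI broth microdilution. Overnight cultures were adjusted in saline to 0.5 McFarland, diluted 1:50 in Mueller-Hinton broth (MHB), and inoculated at about 5 × 10^5 CFU/mL. Agents were 2-fold serially diluted in MHB, mixed 1:1 with inoculum, and held at 37 °C for 18 h. MIC was the lowest concentration with no visible turbidity, confirmed at 590 nm.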

Acinetobacter baumannii [18] = experiment: Antibacterial activity against Acinetobacter baumannii AB92247 assessed as reduction in bacterial growth after 18 hrs in presence of cefiderocol by microbroth dilution method; type: functional; method in brief: as §3
Acinetobacter baumannii [19] = experiment: Potentiation of niclosamide-induced antibiotic activity against Acinetobacter baumannii ATCC 17978 assessed as MIC fold reduction at 8 ug/ml after 18 hrs by microbroth dilution method; type: functional; conditions: dose 8 µg/ml
Pseudomonas aeruginosa [20] = experiment: Antibacterial activity against colistin-resistant clinical isolate Pseudomonas aeruginosa PA91433 assessed as reduction in bacterial growth after 18 hrs in presence of cefiderocol by microbroth dilution method; type: functional; method in brief: as §5
Pseudomonas aeruginosa [21] = experiment: Antibacterial activity against […] Pseudomonas aeruginosa PAO1 assessed as reduction in bacterial growth after 18 hrs in presence of cefiderocol by microbroth dilution method; type: functional; method in brief: as §4
Klebsiella pneumoniae [22] = experiment: Antibacterial activity against Klebsiella pneumoniae KP113250 assessed as reduction in bacterial growth after 18 hrs by microbroth dilution method; type: functional; method in brief: as §6

NC[C@H]1O[C@H](O[C@H]2[C@H](OCCCCc3cn(-c4ccc(NC(=O)c5cc(Cl)ccc5O)cc4)nn3)[C@@H](O[C@H]3O[C@H](CO)[C@@H](O)[C@H](N)[C@H]3O)[C@H](N)C[C@@H]2N)[C@H](N)C[C@@H]1O
MIC (Pseudomonas aeruginosa [1]): > 128 µg/mL
fold change (FC) (Escherichia coli [2]): 4
fold change (FC) (Pseudomonas aeruginosa [3]): 4
MIC (Pseudomonas aeruginosa [4]): 32 µg/mL (≈ 38.3 µM)
Activity (Pseudomonas aeruginosa [5]): Active
fold change (FC) (Escherichia coli [6]): 4
MIC (Acinetobacter baumannii [7]): 0.25 µg/mL
FIC (Pseudomonas aeruginosa [8]): 0.004
MIC (Pseudomonas aeruginosa [9]): 16 µg/mL
fold change (FC) (Acinetobacter baumannii [10]): 4
fold change (FC) (Acinetobacter baumannii [11]): 4
MIC (Klebsiella pneumoniae [12]): 0.25 µg/mL
FIC (Klebsiella pneumoniae [13]): 0.5
fold change (FC) (Acinetobacter baumannii [14]): 4
MIC (Acinetobacter baumannii [15]): > 128 µg/mL
MIC (Pseudomonas aeruginosa [16]): > 128 µg/mL
MIC (Pseudomonas aeruginosa [17]): > 128 µg/mL
MIC (Acinetobacter baumannii [18]): 8 µg/mL
fold change (FC) (Acinetobacter baumannii [19]): 4
MIC (Pseudomonas aeruginosa [20]): 1 µg/mL
MIC (Pseudomonas aeruginosa [21]): 0.5 µg/mL
MIC (Klebsiella pneumoniae [22]): > 128 µg/mL

From ChEMBL document CHEMBL5136969, “A niclosamide-tobramycin hybrid adjuvant potentiates cefiderocol against P. aeruginosa” (2021)
